The test system of data set [1] is Toxoplasma gondii. The data set is described as follows: Antimicrobial activity against Toxoplasma gondii infected in HFF after 8 days by plaque assay. The data set is classed as functional, organism-based. The conditions noted are these: 192 h.
Data set [2] concerns Toxoplasma gondii. The experiment in a line: Antimicrobial activity against Toxoplasma gondii RH infected in HFF assessed as inhibition of parasite growth at 10 to 25 uM after 28 hrs by immunofluorescence assay. It is filed as functional, organism-based. The essentials: (§1)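 Human fibroblast (HFF) cultures infected with intracellular T. gondii were exposed to compound in DMSO, with DMSO-only controls. They were fixed 28 h after infection for immunofluorescence. Parasite subpellicular microtubules were stained green, with host microtubules or parasite surface antigen P30/SAG1 in red and DNA in blue. Matched phase-contrast images were taken, and parasites per vacuole were scored.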

Data set [3] relates to HFF. The data set is described as follows: Cytotoxicity against HFF assessed as cell vacuolation at 30 uM after 17 hrs by MTS assay. The note with it: human. It is filed as cell-based.
Data set [4] concerns Toxoplasma gondii. The experiment in a line: Antimicrobial activity against Toxoplasma gondii RH infected in HFF assessed as inhibition of parasite replication at 10 to 25 uM after 28 hrs by immunofluorescence assay. It is filed as functional, organism-based. The gist of the method:
as §1

For data set [5], the system named is Toxoplasma gondii RH. The experiment in a line: Inhibition of tubulin in Toxoplasma gondii RH infected in HFF assessed as microtubules disruption at 10 to 25 uM after 28 hrs by immunofluorescence assay. The essentials:
as §1

The subject of data set [6] is HFF. The experiment in a line: Cytotoxicity against HFF assessed as assessed as reduction of cell viability at 30 uM after 17 hrs by MTS assay. The data set is classed as cell-based. The note with it: human.
Data set [7] relates to Toxoplasma gondii. The data set is described as follows: Antimicrobial activity against Toxoplasma gondii RH infected in HFF assessed as inhibition of parasite replication at 0.5 uM after 28 hrs by immunofluorescence assay. The data set is classed as functional, organism-based.
Data set [8] deals with Toxoplasma gondii RH. The data set is described as follows: Inhibition of tubulin in Toxoplasma gondii RH infected in HFF assessed as microtubules disruption at 0.5 uM after 28 hrs by immunofluorescence assay. The essentials:
(§2)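 Human foreskin fibroblast (HFF) cultures infected with intracellular Toxoplasma were treated for 28 h with 0.5 µM compound in DMSO, with DMSO vehicle as control. Read-out was immunofluorescence: host cell microtubules in red, parasite subpellicular microtubules/tubulin in green, and host and parasite DNA in blue. Microtubules were scored as filamentous linear arrays or as diffuse staining, with matched phase-contrast images.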

For data set [9], the system named is HFF. The data set is described as follows: Cytotoxicity against HFF assessed as reduction of cell viability at 0.5 uM after 17 hrs by MTS assay. The data set is classed as cell-based. The note with it: human. The gist of the method: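 Host HFF cells were treated for 17 h with compound at 0.5 µM or 30 µM. Viable cells were quantified by tetrazolium dye (MTS, CellTiter reagent) assay.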

The next data set has as its target Tubulin (Homo sapiens) (UniProt P68371+Q9H4B7+P0DPH7+P68366+Q13509+Q71U36+P04350+Q3ZCM7+P07437+P68363+Q9BQE3+Q6PEY2+Q13885+Q9BVA1+Q9BUF5). The data set is described as follows: Inhibition of tubulin in HFF assessed as microtubules disruption at 0.5 uM after 28 hrs by immunofluorescence assay. The gist of the method: as §2

Molecules are shown by their SMILES. Activity calls are given as the source filed them. The calls are words filed in the database; no cut-off is given here.

The compound `CCCN(CCC)c1c([N+](=O)[O-])cc(S(=O)(=O)NCCO)cc1[N+](=O)[O-]` displayed an IC50 with Toxoplasma gondii [1] of 26000 nM.

`CCCN(CCC)c1c([N+](=O)[O-])cc(S(=O)(=O)Nc2ccccc2)cc1[N+](=O)[O-]` displayed an IC50 with Toxoplasma gondii [1] of 6700 nM.

Take `Cc1ccc(CN(Cc2ccc(C)cc2)c2c([N+](=O)[O-])cc(S(N)(=O)=O)cc2[N+](=O)[O-])cc1`: the inhibition result in the data set with Toxoplasma gondii [2] and in the data set on Toxoplasma gondii [4] was “Active” throughout. The Activity result with HFF [3] was “Toxic”. Further, the inhibition entry in the data set on Toxoplasma gondii RH [5] was “inactive”.

With `NS(=O)(=O)c1cc([N+](=O)[O-])c(N(CCc2ccccc2)CCc2ccccc2)c([N+](=O)[O-])c1`, the Activity result with HFF [6] and in the data set on HFF [3] was “Toxic” in each case. Moreover, the inhibition entry in the data set with Toxoplasma gondii [2] and with Toxoplasma gondii [4] was “Active” in each case. In addition, the inhibition result with Toxoplasma gondii RH [5] was “inactive”.

As to `CCCN(CCC)c1c([N+](=O)[O-])cc(C(F)(F)F)c(N)c1[N+](=O)[O-]`, the inhibition result in the data set with Toxoplasma gondii [7] and with Toxoplasma gondii RH [8] was “Active” throughout. Moreover, the Activity entry with HFF [9] and at Tubulin (Homo sapiens) was “Non-toxic” each time. In the data set with Toxoplasma gondii [1], this compound registered an IC50 of 36 nM.

As to `NS(=O)(=O)c1cc([N+](=O)[O-])c(N(Cc2ccccc2)Cc2ccccc2)c([N+](=O)[O-])c1`, the inhibition result in the data set on Toxoplasma gondii [2] and with Toxoplasma gondii [4] was “Active” each time. In the data set with Toxoplasma gondii RH [5], the inhibition result was “inactive”.

In the data set with Toxoplasma gondii [1], `NS(=O)(=O)c1cc([N+](=O)[O-])c(N(CCCl)Cc2ccccc2)c([N+](=O)[O-])c1` yielded an IC50 of 850 nM.

As to `CC(C)CN(CC(C)C)c1c([N+](=O)[O-])cc(S(N)(=O)=O)cc1[N+](=O)[O-]`, the IC50 in the data set on Toxoplasma gondii [1] came to 350 nM.

With `CCCN(CCC)c1c([N+](=O)[O-])cc(S(N)(=O)=O)cc1[N+](=O)[O-]` [ORYZALIN], in the data set with Toxoplasma gondii [1], the IC50 amounted to 250 nM.

`CCCN(CCC)c1c([N+](=O)[O-])cc(S(=O)(=O)Nc2ccc(O)cc2)cc1[N+](=O)[O-]`: the IC50 with Toxoplasma gondii [1] is 2600 nM.

Turning to `NS(=O)(=O)c1cc([N+](=O)[O-])c(N(Cc2ccccc2)CC2CC2)c([N+](=O)[O-])c1`, in the data set on Toxoplasma gondii [1], the IC50 was determined as 2100 nM.

Turning to `CCCCN(CCCC)c1c([N+](=O)[O-])cc(S(N)(=O)=O)cc1[N+](=O)[O-]`, half-maximal inhibition with Toxoplasma gondii [1] (IC50) was put at 1100 nM.

Take `NS(=O)(=O)c1cc([N+](=O)[O-])c(N(CC2CCCCC2)CC2CCCCC2)c([N+](=O)[O-])c1`: the inhibition entry with Toxoplasma gondii [2] and with Toxoplasma gondii [4] was “Active” in each case. In the data set with Toxoplasma gondii RH [5], the inhibition entry is “inactive”.

`CCN(CC)c1c([N+](=O)[O-])cc(C(F)(F)F)c(N)c1[N+](=O)[O-]` [DINITRAMINE] gave an IC50 in the data set on Toxoplasma gondii [1] of 70 nM.

Compound `CCCCN(CCCC)c1c([N+](=O)[O-])cc(C(F)(F)F)c(N)c1[N+](=O)[O-]` yielded an IC50 in the data set on Toxoplasma gondii [1] of 510 nM.

Consider `NS(=O)(=O)c1cc([N+](=O)[O-])c(N(CCCCl)Cc2ccccc2)c([N+](=O)[O-])c1`, for which the IC50 with Toxoplasma gondii [1] amounted to 2600 nM.

In the data set on Toxoplasma gondii [1], `CCCN(CCC)c1c(C#N)cc(S(N)(=O)=O)cc1C#N` had an IC50 of 4800 nM.

As to `CCCN(CCC)c1c([N+](=O)[O-])cc([N+](=O)[O-])cc1C(F)(F)F`, the IC50 in the data set on Toxoplasma gondii [1] was determined as 7800 nM.

The compound `CCCN(CCC)c1c([N+](=O)[O-])cc(C(F)(F)F)cc1[N+](=O)[O-]` [TRIFLURALIN] registered an IC50 in the data set with Toxoplasma gondii [1] of 650 nM.

Turning to `CCCN(CCC)c1c([N+](=O)[O-])cc(S(=O)(=O)N(C)C)cc1[N+](=O)[O-]`, in the data set on Toxoplasma gondii [1], the IC50 stood at 3400 nM.
